GRK2 aptamer HTS – human GRK2 inhibition via aptamer displacement; P25098; bead flow cytometry, FAM-aptamer displacement from GRK2; inhibition of aptamer binding, % at 10 µM; 330,000 compounds, 0.59% hits;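 active = inhibition of aptamer binding above 40%, roughly 3 SD of noise, on plates passing a quality check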;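 also: median bead fluorescence of bound FAM aptamer so fluorescent compounds give negative values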
Target sequence (P25098 whole entry, looked up): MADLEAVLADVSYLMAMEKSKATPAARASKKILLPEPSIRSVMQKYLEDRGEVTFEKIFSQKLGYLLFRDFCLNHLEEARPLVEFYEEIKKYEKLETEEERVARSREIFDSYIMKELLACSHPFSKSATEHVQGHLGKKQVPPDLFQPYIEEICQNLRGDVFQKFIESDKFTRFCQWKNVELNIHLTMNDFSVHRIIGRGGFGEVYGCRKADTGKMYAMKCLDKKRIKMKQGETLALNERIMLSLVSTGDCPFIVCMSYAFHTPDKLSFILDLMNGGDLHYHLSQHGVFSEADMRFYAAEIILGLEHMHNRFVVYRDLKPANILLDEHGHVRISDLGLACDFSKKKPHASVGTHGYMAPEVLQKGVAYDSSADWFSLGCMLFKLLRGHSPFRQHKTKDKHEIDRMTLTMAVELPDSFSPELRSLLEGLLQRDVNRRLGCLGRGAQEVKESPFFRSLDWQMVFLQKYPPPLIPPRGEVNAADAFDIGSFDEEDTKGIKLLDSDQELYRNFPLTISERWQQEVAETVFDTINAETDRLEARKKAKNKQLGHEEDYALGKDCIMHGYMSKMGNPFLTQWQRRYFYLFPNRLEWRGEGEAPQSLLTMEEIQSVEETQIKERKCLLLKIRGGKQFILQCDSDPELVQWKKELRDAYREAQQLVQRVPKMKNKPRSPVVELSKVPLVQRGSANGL
SR-BI HDL uptake – blocks mouse SR-BI lipid uptake from DiI-HDL. Q61009. ldlA[mSR-BI] CHO cells, DiI-HDL uptake fluorescence, 3 h. inhibition, % at 12.5 µM. 320,000 compounds, 0.96% hits. AID 488896;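 active = mean replicate inhibition of at least 70% and a set share of replicates each scoring 70 or more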;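 also: 0% = median of neutral control wells and 100% = median of positive control wells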
SR-BI uptake up – SR-BI HDL lipid transfer activation | 320,000 compounds, 0.096% hits | AID 504775 | CHO ldlA[mSR-BI] cells, DiI-HDL uptake fluorescence, 3 h; 100 = double the neutral-control signal | activation, % at 12.5 µM;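 active = mean replicate activation of at least 60% and every replicate at or above 60%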;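 also: 0% = median plate neutral-control signal and 100% = twice that signal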
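Material – SR-BI-overexpressing, LDLR-lacking CHO cells · Medium – BSA-supplemented, HEPES-buffered Ham's F12, pH 7.4 · Doses – single concentration · Times – compound with DiI-HDL co-incubation, 3 h at 37 °C · Measured by – bottom-read fluorescence, 550/595 nm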
Rin1-Abl PPI inh – blocks binding of human Rin1 to Abl; TR-FRET Rin1/Abl binding, biochemical; inhibition, % at 7.35 µM; 360,000 compounds, 0.4% hits; AID 588664; in the data active = inhibition above about 5%, passing the limit was not always enough
GRK2 CP1 – human GRK2 inhibition confirmation, cherry pick 1 | shares compounds with GRK2 aptamer HTS | bead-bound GRK2, FAM-aptamer displacement, flow cytometry | aptamer displacement, % at 10 µM | 2,000 compounds, 4% hits | AID 504451;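 active = aptamer displacement above 40%, near three times the noise of non-fluorescent compounds, on plates passing quality checks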;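 also: negative values mostly reflect intrinsic compound fluorescence rather than true enhancement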
Aptamer quench 1 – quenches fluorescent RNA aptamer, GRK2 hit artifact; shares compounds with GRK2 aptamer HTS; Fluorescent RNA aptamer beads, quenching, flow cytometry; stronger effect = higher value; fluorescence change (kMESF span), kMESF (concentration not given with the values); 110 tested, under 10 active; AID 504521;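 active = compounds whose bead fluorescence drops by more than 37 kMESF across the dose range, marking them as dye quenchers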
FAM quench CP1 – quenches fluorescent RNA aptamer, GRK2 hit artifact. shares compounds with GRK2 aptamer HTS. Carboxyfluorescein RNA aptamer on beads, flow cytometry quenching; stronger effect = lower value. fluorescence response (% of DMSO), % at 10 µM. 2,000 tested, under 10 active;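 active = compounds that quench the bead-bound fluorescent RNA probe, cutting fluorescence to under half of the solvent control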;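 also: counterscreen run without GRK2 so only probe quenching by compound is measured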
GRK2 CP2 – human GRK2 inhibition confirmation, cherry pick 2; 360 tested, under 10 active; shares compounds with GRK2 aptamer HTS; inhibition of aptamer binding, % at 10 µM; bead-bound GRK2, FAM-aptamer displacement, flow cytometry;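 active = inhibition of aptamer binding above 40%, about triple the noise seen with nonglowing compounds, on plates passing quality control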;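 also: negative values mostly come from compounds that fluoresce themselves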
Aptamer quench3 – counter-screen for GRK2 aptamer inhibitors: fluorescent aptamer quenchers; shares compounds with GRK2 aptamer HTS; Streptavidin beads, FAM-RNA aptamer fluorescence quenching, flow cytometry; change in fluorescence (kMESF span), kMESF (no concentration beside the values); 25 tested, under 10 active; AID 504819;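 active = compounds quenching the bead-bound labeled aptamer, with fluorescence dropping by more than 37 kMESF over the dose range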
FAM quench SP – aptamer fluorescence quenching in GRK2 counter-screen; shares compounds with GRK2 aptamer HTS; carboxyfluorescein RNA aptamer beads, flow cytometry quenching; stronger effect = lower value; fluorescence response vs DMSO, % at 10 µM; 360 tested, under 10 active; AID 588494;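 active = response vs DMSO under 50%, meaning signal dropped by over half, treated as fluorescence quencher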;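 also: labelled aptamer on streptavidin beads without GRK2 as a quench counter-screen; 100% = bead fluorescence of DMSO wells and lower means quenching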
FAM quench DR – aptamer fluorescence quenching in GRK2 powder counter-screen; shares compounds with GRK2 aptamer HTS; Bead-bound FAM RNA aptamer fluorescence quenching, flow cytometry; stronger effect = lower value; fluorescence ratio to DMSO, % at 11.1 µM; 35 tested, under 10 active; AID 588496;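 active = compounds that dim the fluorescent label, raw bead signal shifting by over 33 units between lowest and highest dose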
Numbers without * were called inactive; ? = inconclusive; · = no result given. The list is not random: actives were taken first. Their share in the collection is about 1.9%.

SMILES | GRK2 aptamer HTS | SR-BI HDL uptake | SR-BI uptake up | Rin1-Abl PPI inh | GRK2 CP1 | FAM quench CP1 | others
COc1ccc(NC(=O)c2cccc3c2C(=O)c2ccc(-c4cnc(OC)nc4)cc2S3(=O)=O)cc1 | 21 | -25 | 25 | 2 | · | ·
CC[C@]12c3[nH]c4cc(-c5ccco5)ccc4c3CCN1C(=O)[C@@H](CC(=O)NCCN1CCOCC1)C[C@@H]2C(=O)N1CCN(C(=O)c2ccco2)CC1 | 2 | -5 | 5 | 0 | · | ·
CCCn1nnnc1NCc1c(F)cccc1Cl | 100* | 2 | -2 | 0 | 10 | 97
COC(=O)Cn1c(CN2CCOCC2)nc2c1c(=O)[nH]c(=O)n2C | 34 | -6 | 6 | 4 | -2 | 100
CCCCOc1ccc(-c2nnc(N)s2)cc1 | 7 | -16 | 16 | -5 | · | ·
COc1ccc(CN2C[C@@H](CO)O[C@@H](n3cnc4c(NCCO)ncnc43)C2)cc1 | · | · | · | 4 | · | ·
COc1ccc(Cn2ccnc2SCC(=O)Nc2nnc(C)s2)cc1 | 1 | 1 | -1 | 2 | · | ·
CC(NC(=O)CN1C(=O)NC2(CCc3ccccc32)C1=O)c1ccc2c(c1)OCCO2 (centres undefined) | 0 | 10 | -10 | 1 | · | ·
COc1ccc(S(=O)(=O)N(C)Cc2ccc3c(c2)OCCO3)cc1 | 42* | 3 | -3 | 1 | -3 | 100
Cc1ccc(S(=O)(=O)N2CCN(C(=O)N3CCOCC3)CC2)cc1C | · | · | · | 1 | · | ·
COc1ccc(-c2cc(C(=O)N(C)Cc3nc4ccccc4c(=O)[nH]3)c3ccccc3n2)cc1OC | 29 | 13 | -13 | 0 | 0 | 101
O=C(C[n+]1cccc(CO)c1)Nc1nc2ccccc2s1 | 42* | 0 | 0 | 2 | 3 | 101
COCCNCCCOc1ccc(Br)cc1Cl | 1 | -23 | 23 | -1 | · | ·
COc1ccc(NC(=O)CCS(=O)(=O)c2ccc(Br)s2)cc1 | 87* | · | · | 1 | 43* | 95 | Aptamer quench 1=-2.3;FAM quench DR=97
C=CCn1c(=O)c2ccccc2n2c(=S)[nH]nc12 | 98* | -14 | 14 | 0 | -4 | 98
COc1ccc(Cl)cc1-c1cc(C(=O)N[C@H](C)c2ccccc2)[nH]n1 | · | · | · | 3 | · | ·
CC1(C(=O)NS(=O)(=O)c2ccc(Cl)cc2)CCN1C(=O)CCC1CCCC1 (centres undefined) | · | · | · | 1 | · | ·
O=C(CCN1CCCCC1)N1CCc2c([nH]c3ccccc23)C1c1cccnc1 (centres undefined) | · | 5 | -5 | 4 | -3 | 105
COc1ccccc1N1CCN(C(=O)c2cccc(S(=O)(=O)N3c4ccccc4CC3C)c2)CC1 (centres undefined) | · | 67 | -67 | 1 | -4 | 96
Cc1ccc(CNC(=O)c2cccc(OCc3c(C)noc3C)c2)cc1 | 1 | 3 | -3 | 0 | -3 | 95
Cc1cccc2c1cnn2C(=O)CCC(=O)N1CCC(C)CC1 | 70* | -10 | 10 | 1 | -2 | 95
CCCN(CCC)CCCNC(=O)c1ccc(CS(=O)(=O)c2c(Cl)cccc2Cl)o1 | 48* | -65 | ? | -3 | · | · | GRK2 CP2=-14;FAM quench SP=99
C=C(NC(=O)C(=C)NC(=O)c1csc(C2=NC3c4csc(n4)C4NC(=O)c5csc(n5)C([C@@](C)(O)C(C)O)NC(=O)C5CSC(=N5)/C(=C\C)NC(=O)C(C(C)O)NC(=O)c5csc(n5)[C@]3(CC2)NC(=O)C(C)NC(=O)C(=C)NC(=O)C(C)NC(=O)C(C(C)CC)NC2C=Cc3c(C(C)O)cc(nc3C2O)C(=O)OC4C)n1)C(N)=O (some centres undefined) | 8 | · | · | · | · | ·
CCOc1ccccc1NC(=O)CSc1n[nH]c(N)n1 | 0 | -15 | 15 | -1 | · | ·
